Series [1] addresses T1, Peroxisome proliferator-activated receptor alpha (Homo sapiens, UniProt Q07869).
T1 sequence (Q07869 whole entry): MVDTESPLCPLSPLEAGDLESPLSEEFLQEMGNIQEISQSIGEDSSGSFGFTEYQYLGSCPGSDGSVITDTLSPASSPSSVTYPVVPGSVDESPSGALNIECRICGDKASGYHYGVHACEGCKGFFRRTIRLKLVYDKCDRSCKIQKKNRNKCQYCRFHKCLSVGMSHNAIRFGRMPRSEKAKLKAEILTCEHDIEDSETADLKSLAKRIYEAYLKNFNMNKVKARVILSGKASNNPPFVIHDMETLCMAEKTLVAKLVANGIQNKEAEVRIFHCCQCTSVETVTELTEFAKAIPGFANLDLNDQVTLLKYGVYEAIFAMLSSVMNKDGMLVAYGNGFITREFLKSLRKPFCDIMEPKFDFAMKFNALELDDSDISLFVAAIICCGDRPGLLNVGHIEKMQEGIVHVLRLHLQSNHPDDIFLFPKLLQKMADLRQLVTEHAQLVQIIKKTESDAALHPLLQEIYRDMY
The series can be described thus: Agonist activity at Gal4-fused human PPARalpha […] binding domain expressed in HEK293 cells by luciferase reporter gene assay. It is filed as cell-based.

Series [2] deals with T2, Peroxisome proliferator-activated receptor gamma (Homo sapiens, UniProt P37231).
T2 sequence (P37231 whole entry): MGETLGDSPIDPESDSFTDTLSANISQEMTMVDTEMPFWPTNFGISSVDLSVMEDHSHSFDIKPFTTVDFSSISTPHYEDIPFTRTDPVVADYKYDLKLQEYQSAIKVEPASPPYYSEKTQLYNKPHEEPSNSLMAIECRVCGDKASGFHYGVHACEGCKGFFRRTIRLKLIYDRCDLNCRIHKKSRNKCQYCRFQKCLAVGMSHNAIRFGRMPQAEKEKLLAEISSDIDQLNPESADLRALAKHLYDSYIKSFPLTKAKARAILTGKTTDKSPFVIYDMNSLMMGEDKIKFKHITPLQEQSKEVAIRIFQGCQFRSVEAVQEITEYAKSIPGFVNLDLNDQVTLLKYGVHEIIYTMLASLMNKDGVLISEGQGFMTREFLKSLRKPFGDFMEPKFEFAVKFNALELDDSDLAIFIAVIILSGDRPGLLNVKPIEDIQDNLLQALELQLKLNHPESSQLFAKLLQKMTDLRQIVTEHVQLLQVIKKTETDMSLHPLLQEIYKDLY
The series can be described thus: Agonist activity at Gal4-fused human PPARgamma […] binding domain expressed in HEK293 cells by luciferase reporter gene assay. Type of series: cell-based. (In general: A reporter such as luciferase makes a cellular process visible.)

For series [3], the target named is T3, Peroxisome proliferator-activated receptor delta (Homo sapiens, UniProt Q03181).
T3 sequence (Q03181 whole entry): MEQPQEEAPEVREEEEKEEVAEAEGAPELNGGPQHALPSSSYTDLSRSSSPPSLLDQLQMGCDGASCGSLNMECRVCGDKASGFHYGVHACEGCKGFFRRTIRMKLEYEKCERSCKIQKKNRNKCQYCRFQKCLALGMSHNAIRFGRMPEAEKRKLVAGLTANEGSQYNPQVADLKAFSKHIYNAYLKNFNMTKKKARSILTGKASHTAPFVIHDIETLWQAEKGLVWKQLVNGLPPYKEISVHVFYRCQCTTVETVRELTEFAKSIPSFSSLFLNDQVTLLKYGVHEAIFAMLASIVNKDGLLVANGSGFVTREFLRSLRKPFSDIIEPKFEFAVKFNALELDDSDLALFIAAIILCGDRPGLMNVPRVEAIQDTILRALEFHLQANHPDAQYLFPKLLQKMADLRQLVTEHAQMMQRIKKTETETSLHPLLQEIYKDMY
The series can be described thus: Agonist activity at Gal4-fused human PPARdelta […] binding domain expressed in HEK293 cells by luciferase reporter gene assay. Type of series: cell-based.

Series [4] is described as follows: Lipophilicity, log D of the compound. It is filed as physicochemical. Particulars: octanol/water.
In series [5] the target is T3, Peroxisome proliferator-activated receptor delta. The series can be described thus: Induction of PPARdelta-mediated PDK4 mRNA upregulation in human myoblast after 24 hrs. In short, it runs like this:
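Myoblasts isolated from human vastus lateralis skeletal muscle by enzymatic digestion, then differentiated into myotubes for 7 days in 2% horse serum. Myotubes were exposed to compound for 24 h, and fold induction of PDK4 mRNA was measured. EC50 was taken from the dose–response curve, with GW501516 run as the reference agonist.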

pEC50: −log10 of the molar value.

In the case of `Cc1cc(CN2Cc3ccccc3C2C(=O)Nc2ccc(Cl)cc2Cl)ccc1OCC(=O)O` (racemic), the pEC50 (usually −log10 of the EC50, conventionally taken in molar units) in series [1] was < 4.52; in series [2], < 4.52; in series [3] it was 7.60. Also, the logD (as a rule, the decadic logarithm of the distribution of all forms, ionised or not, between an organic phase and buffer at a given pH) in series [4] worked out at 2.6.

Regarding `Cc1cc(CN2Cc3ccccc3C[C@H]2C(=O)Nc2ccc(Cl)cc2Cl)ccc1OCC(=O)O`, the pEC50 in series [1] is 5.60; in series [2], < 4.70; in series [3], 8.30; in series [5], 7.82. Also, in series [4], the logD turned out to be 2.4.

In series [3], `Cc1cc(CN2Cc3ccccc3C2C(=O)Nc2ccc(Cl)cc2)ccc1OCC(=O)O` (stereo not given) gave a pEC50 of 5.60.

`Cc1cc(CN2Cc3ncccc3CC2C(=O)Nc2ccc(Cl)cc2Cl)ccc1OCC(=O)O` (racemic) had a pEC50 in series [3] of 6.30.

In series [3], `Cc1cc(CN2Cc3ccccc3C2C(=O)Nc2cc(Cl)ccc2Cl)ccc1OCC(=O)O` (stereo not given) had a pEC50 of 6.49.

As to `Cc1cc(CN2Cc3cccnc3CC2C(=O)Nc2ccc(Cl)cc2Cl)ccc1OCC(=O)O` (racemic), the pEC50 in series [3] is 5.70.

On to `Cc1cc(CN2CCC(C(=O)Nc3ccc(Cl)cc3Cl)C2)ccc1OCC(=O)O` (stereo not given), for which the pEC50 in series [3] is 6.00. Against the preceding compound, the pEC50 is 0.30 log units higher.

Turning to `Cc1cc(CN2Cc3ccccc3C2C(=O)Nc2ccccc2)ccc1OCC(=O)O` (stereo not given), in series [3], the pEC50 was < 4.22.

For the compound `Cc1cc(CN2Cc3ccccc3C2C(=O)O)ccc1OCC(=O)O` (stereo not given), the pEC50 in series [3] was < 4.70.

On to `Cc1cc(CN2CCc3ccccc3C2C(=O)Nc2ccc(Cl)cc2Cl)ccc1OCC(=O)O` (racemic), for which the negative logarithm of the EC50 (pEC50) in series [1] was 5.20; in series [2] it was 5.57; in series [3] it was 8.00; in series [5], 7.15. The same compound returned a logD in series [4] of 2.6.

For the compound `Cc1cc(CN2CCCC2C(=O)Nc2ccc(Cl)cc2Cl)ccc1OCC(=O)O` (stereo not given), the pEC50 in series [3] is 5.80.

As for `Cc1cc(CN2Cc3ccccc3C[C@@H]2C(=O)Nc2ccc(Cl)cc2Cl)ccc1OCC(=O)O`, the pEC50 in series [1] was 5.90; in series [2] it was 6.10; in series [3], 9.30.

The values above are taken from ChEMBL document CHEMBL1641418, “Discovery of isoindoline and tetrahydroisoquinoline derivatives as potent, selective PPARδ agonists” (Bioorg Med Chem Lett, 2011).
